Data set [1] in a line: Volume of distribution at steady state in Wistar rat at 1 mg/kg, iv after 8 hrs. It is filed as ADME, organism-based. Also noted: dose 1 mg/kg, route intravenous. The settings on record: in vivo, read-out: Vss. Put shortly: (§1)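 Male Wistar rats, fasted overnight, dosed iv at 1 mg/kg. Blood sampled from 0.1 to 24 h; plasma stored at -20 °C. Levels measured by isocratic HPLC-UV (225 nm) after on-line solid-phase extraction, or by HPLC-MS (ESI+) for one analyte. Parameters from noncompartmental analysis.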

Data set [2] addresses T1, Adrenergic receptor alpha-1 (Rattus norvegicus, UniProt P15823+P23944+P43140).
T1 sequence (P15823 whole entry): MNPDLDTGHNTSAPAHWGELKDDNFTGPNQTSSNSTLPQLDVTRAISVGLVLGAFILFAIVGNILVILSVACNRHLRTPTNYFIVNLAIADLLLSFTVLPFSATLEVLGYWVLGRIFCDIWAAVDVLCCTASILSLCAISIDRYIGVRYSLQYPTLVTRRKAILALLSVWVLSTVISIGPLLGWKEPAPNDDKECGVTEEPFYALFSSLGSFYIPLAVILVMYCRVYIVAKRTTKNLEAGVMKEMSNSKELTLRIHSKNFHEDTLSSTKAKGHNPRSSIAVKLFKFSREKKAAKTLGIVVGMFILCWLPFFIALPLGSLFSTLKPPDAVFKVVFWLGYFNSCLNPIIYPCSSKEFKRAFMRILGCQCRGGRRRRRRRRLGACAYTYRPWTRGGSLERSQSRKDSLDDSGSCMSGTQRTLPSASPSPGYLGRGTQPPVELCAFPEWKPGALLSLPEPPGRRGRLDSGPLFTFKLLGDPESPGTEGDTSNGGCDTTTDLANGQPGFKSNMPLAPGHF
T1 sequence (P23944 whole entry): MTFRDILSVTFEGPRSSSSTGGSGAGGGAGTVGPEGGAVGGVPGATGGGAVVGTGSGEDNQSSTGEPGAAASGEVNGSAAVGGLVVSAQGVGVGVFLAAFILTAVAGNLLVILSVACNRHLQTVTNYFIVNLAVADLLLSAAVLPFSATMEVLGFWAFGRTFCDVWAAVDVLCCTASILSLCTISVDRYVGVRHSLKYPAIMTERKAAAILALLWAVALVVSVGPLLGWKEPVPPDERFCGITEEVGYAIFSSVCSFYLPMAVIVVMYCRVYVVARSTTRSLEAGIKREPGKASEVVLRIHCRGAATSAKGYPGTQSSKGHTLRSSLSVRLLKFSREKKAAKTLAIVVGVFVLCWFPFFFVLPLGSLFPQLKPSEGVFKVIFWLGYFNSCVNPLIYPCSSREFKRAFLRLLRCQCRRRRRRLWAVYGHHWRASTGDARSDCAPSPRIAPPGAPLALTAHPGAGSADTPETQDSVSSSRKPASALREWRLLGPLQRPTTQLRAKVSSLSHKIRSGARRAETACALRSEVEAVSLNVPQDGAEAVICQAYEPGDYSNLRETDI
T1 sequence (P43140 whole entry): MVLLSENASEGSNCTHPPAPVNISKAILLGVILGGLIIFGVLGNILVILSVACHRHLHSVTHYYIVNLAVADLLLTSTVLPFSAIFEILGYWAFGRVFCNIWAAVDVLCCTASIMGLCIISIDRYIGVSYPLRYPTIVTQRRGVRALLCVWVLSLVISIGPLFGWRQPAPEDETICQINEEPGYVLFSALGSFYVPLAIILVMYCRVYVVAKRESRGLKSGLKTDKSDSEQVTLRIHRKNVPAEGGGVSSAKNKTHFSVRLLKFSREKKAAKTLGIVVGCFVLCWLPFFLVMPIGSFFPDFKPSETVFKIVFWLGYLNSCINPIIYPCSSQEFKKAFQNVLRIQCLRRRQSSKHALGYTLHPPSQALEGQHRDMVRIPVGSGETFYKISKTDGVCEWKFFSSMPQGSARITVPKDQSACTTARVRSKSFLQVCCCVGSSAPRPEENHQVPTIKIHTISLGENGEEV
As to the kind of experiment: Displacement of [3H]prazosin from adrenergic alpha-1 receptor in rat brain membranes. It is filed as cell membranes. Put shortly:
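Rat brain membranes (340 µg protein/mL) with 0.25 nM [3H]-prazosin in 50 mM Tris-HCl pH 7.7, room temperature, 60 min, filtration. Nonspecific binding with 100 µM prazosin. Several concentrations run in duplicate; IC50 by nonlinear regression.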

In data set [3] the test system is Cavia porcellus. As to the kind of experiment: Effect on QT interval prolongation in Dunkin-Hartley guinea pigs at 30 mg/kg, iv. Format: functional, organism-based. More on the design: dose 30 mg/kg. The gist of the method: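 Male guinea pigs (500-600 g), urethane 1.5 g/kg anaesthesia, ventilated (10 mL/kg, 60 cycles/min). Stabilised at least 30 min, then 3-min jugular iv perfusion at 3, 10 and 30 mg/kg. Surface ECG recorded at end of perfusion and at 15, 30, 45 and 60 min. QTc by Bazett; change in ms from baseline. Vehicle-only controls.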

The subject of data set [4] is Rattus norvegicus. As to the kind of experiment: Inhibition of increase in histamine-induced cutaneous vascular permeability in orally dosed Wistar rat model after 1 hrs. It is filed as functional. The conditions noted are these: po. The gist of the method: (§2)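 Male Wistar rats (150-175 g), fasted, dosed orally in 0.5% methylcellulose/0.1% Tween 80 (10 mL/kg), n=5. At 1 or 8 h after dosing, four intradermal injections of 5 µg histamine were given, plus iv 0.5% Evans Blue. Papule area (ellipse) measured 1 h later. ED50 in mg/kg po.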

The subject of data set [5] is Rattus norvegicus. Briefly: Inhibition of increase in histamine-induced cutaneous vascular permeability in orally dosed Wistar rat model after 4 hrs. It is filed as functional. The conditions noted are these: po. Put shortly:
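Fasted male rats (150-175 g; n=5 per condition) dosed orally in 0.5% methylcellulose/0.1% Tween 80. At 4 h, under light ether, received four intradermal injections of 5 µg histamine, then 0.5% Evans Blue iv. Killed 1 h later. Papule area from maximum and minimum diameters (ellipse); inhibition of papule area; ED50 (mg/kg, po).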

The nature of data set [6]: Half life in Wistar rat at 1 mg/kg, iv after 8 hrs. The settings on record: in vivo. Format: ADME, organism-based. Also noted: dose 1 mg/kg, route intravenous. Put shortly: as §1
The target of data set [7] is Histamine H1 receptor (Mus musculus) (UniProt P70174). Briefly: Ex vivo displacement of [3H]mepyramine from brain histamine H1 receptor in orally dosed Swiss Albino mouse. Format: functional, organism-based. The gist of the method: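 Overnight-fasted male mice (20-25 g) dosed orally at several doses (0.5% methylcellulose/0.1% Tween 80, 10 mL/kg), killed 90 min later. Whole brain homogenised in ice-cold 0.05 M Na+/K+ phosphate pH 7.4; aliquots incubated in triplicate with 2 nM final [3H]-mepyramine, 40 min at 30 °C, then filtered. Nonspecific binding from 30 mg/kg po D-chlorpheniramine; total binding from vehicle. Three animals per dose; ED50 reported.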
(Loss of bound radioactivity is the signal in a displacement assay; it reports binding, not function.)

In a further data set the target is CYP3A4 (Homo sapiens, UniProt P08684). Briefly: Inhibition of CYP3A4 in human microsomes at 25 uM. Format: ADME, Microsome.
Data set [8] deals with Rattus norvegicus. Briefly: Inhibition of increase in histamine-induced cutaneous vascular permeability in orally dosed Wistar rat model after 8 hrs. Format: functional. The conditions noted are these: po. The gist of the method: as §2
Data set [9] in a line: Clearance in Wistar rat at 1 mg/kg, iv after 8 hrs. Format: ADME, organism-based. The settings on record: in vivo. More on the design: dose 1 mg/kg, route intravenous. Put shortly:
as §1

The next data set deals with Histamine H1 receptor (Cavia porcellus, UniProt P31389). As to the kind of experiment: Displacement of [3H]mepyramine from histamine H1 receptor in guinea pig cerebellum membranes. Format: cell membranes, Membrane. The gist of the method:
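Guinea pig cerebellum membranes (160 µg/mL) incubated with 0.7 nM [3H]-mepyramine at 30 °C for 30 min, 0.5 mL final volume, ended by filtration. Nonspecific binding with 10 µM promethazine. At least six concentrations in duplicate; IC50 by nonlinear regression. Compound stocks 10^-2 M in DMSO, diluted in 50% DMSO.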

For data set [10], the system named is Cavia porcellus. Briefly: Effect on QT interval prolongation in Dunkin-Hartley guinea pigs at 3 mg/kg, iv. It is filed as functional, organism-based. Also noted: dose 3 mg/kg.

Activity calls are given as the source filed them. Unless noted, the calls are words filed in the database; no cut-off is given here.

Broadly, the IC50 is the concentration at which inhibition is half-maximal. The ED50 is the dose at which the effect has come halfway, by size or by number of responders. A high value points to weaker potency. For orientation: half-life means the time in which the quantity being followed falls by half. One may read the inhibition as the change of the read-out against control, counted positive when it falls. One may read the clearance as a measure of how efficiently the substance is removed, as volume per time. The low end stands for a low capacity for elimination, the high end for a high capacity for elimination.

Chain of Histamine H1 receptor (Mus musculus) (P70174 whole entry): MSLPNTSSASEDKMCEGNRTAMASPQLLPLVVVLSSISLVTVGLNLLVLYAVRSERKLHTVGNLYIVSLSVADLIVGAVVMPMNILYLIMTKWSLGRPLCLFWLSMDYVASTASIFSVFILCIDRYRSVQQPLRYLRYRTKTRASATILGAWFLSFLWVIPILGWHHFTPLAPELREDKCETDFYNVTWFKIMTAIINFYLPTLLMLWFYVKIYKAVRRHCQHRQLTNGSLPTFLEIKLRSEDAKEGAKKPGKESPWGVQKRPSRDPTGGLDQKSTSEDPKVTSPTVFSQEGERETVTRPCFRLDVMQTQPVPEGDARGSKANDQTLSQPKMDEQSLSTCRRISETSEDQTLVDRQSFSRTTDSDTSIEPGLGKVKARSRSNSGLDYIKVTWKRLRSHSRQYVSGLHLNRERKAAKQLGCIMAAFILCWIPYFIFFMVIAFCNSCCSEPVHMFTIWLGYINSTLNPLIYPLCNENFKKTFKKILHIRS
Chain of CYP3A4 (P08684 whole entry): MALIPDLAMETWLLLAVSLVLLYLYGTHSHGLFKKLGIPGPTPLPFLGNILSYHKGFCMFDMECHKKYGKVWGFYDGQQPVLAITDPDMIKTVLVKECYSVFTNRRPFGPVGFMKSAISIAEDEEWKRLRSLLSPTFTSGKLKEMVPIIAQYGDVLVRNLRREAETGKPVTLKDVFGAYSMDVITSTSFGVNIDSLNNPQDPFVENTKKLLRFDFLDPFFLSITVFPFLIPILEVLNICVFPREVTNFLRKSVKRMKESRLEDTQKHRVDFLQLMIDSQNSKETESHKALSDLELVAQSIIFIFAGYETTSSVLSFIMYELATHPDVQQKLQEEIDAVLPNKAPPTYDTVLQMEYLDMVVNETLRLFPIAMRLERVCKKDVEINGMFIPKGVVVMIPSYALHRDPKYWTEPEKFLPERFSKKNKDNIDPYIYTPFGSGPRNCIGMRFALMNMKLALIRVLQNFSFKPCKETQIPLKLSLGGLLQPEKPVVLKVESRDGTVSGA
Chain of Histamine H1 receptor (P31389 whole entry): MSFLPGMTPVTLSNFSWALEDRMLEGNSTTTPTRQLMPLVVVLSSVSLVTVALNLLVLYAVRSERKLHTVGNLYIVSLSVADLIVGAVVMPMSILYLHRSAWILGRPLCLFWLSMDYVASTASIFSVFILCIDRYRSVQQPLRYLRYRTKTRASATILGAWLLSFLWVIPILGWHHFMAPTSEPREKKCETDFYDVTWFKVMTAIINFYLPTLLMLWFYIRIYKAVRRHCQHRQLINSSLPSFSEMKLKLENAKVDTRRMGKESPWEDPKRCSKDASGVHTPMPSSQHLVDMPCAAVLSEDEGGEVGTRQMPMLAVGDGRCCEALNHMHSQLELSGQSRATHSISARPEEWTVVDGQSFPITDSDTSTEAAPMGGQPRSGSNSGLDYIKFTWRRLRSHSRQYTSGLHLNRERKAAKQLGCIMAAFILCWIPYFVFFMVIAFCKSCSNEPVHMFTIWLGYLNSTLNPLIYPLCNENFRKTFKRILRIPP

For `COCCn1cc(C2CCN(CCOc3ccccc3C(=O)O)CC2)c2ccc(F)cc21`, the Vd in data set [1] was 0.3 L/kg. Also, the IC50 is greater than 10 µM in data set [2] and 0.14 µM (antagonist) at Histamine H1 receptor. In addition, the result with Cavia porcellus [3] was inactive. Moreover, the ED50 is 0.16 mg/kg in the data set with Rattus norvegicus [4], 0.29 mg/kg in the data set with Rattus norvegicus [5], 40 mg/kg in [7] and 0.13 mg/kg (antagonist) in the data set on Rattus norvegicus [8]. For the same compound, the half-life in [6] was 3.4 h. Besides, at CYP3A4, the inhibition at 25 µM came to 15%. The compound further gave a clearance in [9] of 1.67 mL/min/kg.

On to `O=C(O)COCCN1CCN(C(c2ccccc2)c2ccc(Cl)cc2)CC1` (configuration not stated), for which the outcome in the data set with Cavia porcellus [10] was inactive.

As for `COCCn1cc(C2CCN(Cc3ccc(OC)c(C(=O)O)c3)CC2)c2ccccc21`, in [1], the Vd turned out to be 0.6 L/kg. The compound also gave an IC50 in data set [2] greater than 10 µM. In addition, in the data set with Cavia porcellus [3], the result was inactive. The ED50 in the data set with Rattus norvegicus [4] was 0.03 mg/kg; in the data set on Rattus norvegicus [5], 0.05 mg/kg; in [7], 9.5 mg/kg; in the data set on Rattus norvegicus [8], 0.14 mg/kg (antagonist). For the same compound, the half-life in data set [6] is 3.9 h. The inhibition at 25 µM against CYP3A4 was -9%. In data set [9], this compound showed a clearance of 3.33 mL/min/kg.

(Values after ChEMBL document CHEMBL1149258, “Synthesis and structure-activity relationships of novel histamine H1 antagonists: indolylpiperidinyl benzoic acid derivatives” (J Med Chem, 2004).)
